Tested on: MS2 coat protein
Assay: apparent Kd, MS2 coat protein; higher = weaker binding; RNA-MaP array; FMN 200 µM where present
How it was run: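 Designs were transcribed by stalled E. coli RNA polymerase on Illumina sequencing-chip clusters. They were titrated with SNAP-549-labelled MS2 coat protein from 0.7 or 1.5 nM, doubling to 3 µM, in 100 mM Tris-HCl pH 7.5, 80 mM KCl, 4 mM MgCl2, BSA, DTT, yeast tRNA and Tween-20, without and then with constant ligand. The apparent Kd is the median of filtered per-cluster fits after normalisation of green signal to red-channel RNA signal and control-cluster median Fmax.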

[1] = designed as: ON switch for flavin mononucleotide, no ligand
[2] = ligand present: flavin mononucleotide, designed as: ON switch for flavin mononucleotide
[3] = designed as: OFF switch for flavin mononucleotide, no ligand
[4] = ligand present: flavin mononucleotide, designed as: OFF switch for flavin mononucleotide

GCGCUUAUACAGAAGGCCAGAGACAUGAGGAUCACCCAUGUUAGAUGGUGGAGGAUAUGUGUUUUAUUACAGAUAGUUGAGCGC
apparent Kd [1]: 6.38 nM | apparent Kd [2]: 6.13 nM

GCGCUUAUACAGAAGGCCAGAGACAUGAGGAUCACCCAUGUUAGAUUGUGGAGGAUAUGUGUUUUAUUACAGAUAGUUGAGCGC
apparent Kd [1]: 20.5 nM | apparent Kd [2]: 6.53 nM

GCGGAGAUACAGAAGGGAUAGGCCCUGGGCUAGUCAGGAUAUGUACGACGCAUCGUACAUGAGGAUCACCCAUGUAGCCGCUUG
apparent Kd [1]: 278 nM | apparent Kd [2]: 189 nM

GCGGUAAAGAUCCAUUUUUACAACAUGAGGAUCACCCAUGUGCAGGAUAUCGAAUGUUUUAUAUUCGAGAAGGGCAAUUACCGC
apparent Kd [3]: 20.7 nM | apparent Kd [4]: 57.5 nM

GCGUAACAUGAGGAUCACCCAUGUACUCGAGAAUUCGAGUGUAGAAGGGUGACCGGUCGUUUGGCACAGGAUAUACACGCUGUG
apparent Kd [1]: 31.5 nM | apparent Kd [2]: 12 nM

GCGUAACAUGAGGAUCACCCAUGUGCCCGAGAAUUCGGGCCGAGAAGGGUGACCGGUCGUUUGGCACAGGAUAUCGACGUUGUG
apparent Kd [1]: 31.5 nM | apparent Kd [2]: 12.7 nM

GCGUAAGUCACAGGAUAUCCAACAUGAGGAUCACCCAUGUAAAAGUGCCGCACUAGAAUGCGACUGGAGAAGGGUGAUUCGUCG
apparent Kd [1]: 50.3 nM | apparent Kd [2]: 27.5 nM

GCGUAAUUGAUCCUAUUUACCAACAUGAGGAUCACCCAUGUGCAGGAUAUGCUAAAGAUAGAUAAGCAGAAGGGCAUUUACCGC
apparent Kd [3]: 47 nM | apparent Kd [4]: 211 nM

GCGUGACAUGAGGAUCACCCAUGUGAGGAUAUCUGGAUACUCUUUAUUUUAGAUAUCCAGAGAAGGCACAUGCU
apparent Kd [3]: 217 nM | apparent Kd [4]: 151 nM

GCGUGGUUCUAGAAGGUGCUAGCGAUAAGCUAGCAAGGAUAUAGACAUGAGGAUCACCCAUGUCUAUGUGAAAUAGACACACGC
apparent Kd [3]: 4.75 nM | apparent Kd [4]: 4.62 nM

GCGUUAAAGAUCCAUUUUUACAACAUGAGGAUCACCCAUGUGCAGGAUAUCGAAUGUUUUAUAUUCGAGAAGGGCAAUUUCCGC
apparent Kd [3]: 70.3 nM | apparent Kd [4]: 99.3 nM

GCGUUGAACGAGAAGGCCAAUACAUGAGGAUCACCCAUGUUAAGUUGUUUUGGAGGAUAUCGAACACAUUCAAUAUUGCAACGC
apparent Kd [3]: 6.06 nM | apparent Kd [4]: 5.65 nM

GCGUUGUACGAGAAGGCCAAUACAUGAGGAUCACCCAUGUUAAGUUGUUUUGGAGGAUAUCGAUCACCUACAAUAAUGCAACGC
apparent Kd [3]: 6.83 nM | apparent Kd [4]: 5.9 nM

GCUAAGAAAGGAUAUACACCGGUGAGCCGCUGAUUUCAGCAACAUGAGGAUCACCCAUGUAGAAGGUUUAUGGG
apparent Kd [3]: 367 nM | apparent Kd [4]: 110 nM

GCUAAUUAGUGAGGAUAUACAUAAUUUAUUACUGUAGAAGGCACAAACCUCAAGACAUGAGGAUCACCCAUGUGGUAUUUAAGC
apparent Kd [3]: 151 nM | apparent Kd [4]: 394 nM

GCUAGGAAUGUCAGGAUAUGCUGUACCUUGGUACAGCAGAAGGGACAUGAGGAUCACCCAUGUGCUAACCUAGC
apparent Kd [3]: 29.6 nM | apparent Kd [4]: 130 nM

GCUAGUAUUGCAGGAUAUUGAGAAUAAUUAUUACAAGAAGGGCAUAACAUGAGGAUCACCCAUGUAUUCCUUAAUGAUACUAGC
apparent Kd [3]: 6.31 nM | apparent Kd [4]: 7.13 nM

GCUAUCGGGUGAGGAUAUAUGAUUGUGAUUAAAAUAGAAGGCAUCUCAGAAGACAUGAGGAUCACCCAUGUAGUUAAGAUGGCC
apparent Kd [1]: 14.6 nM | apparent Kd [2]: 11.4 nM

GCUAUCGGGUGAGGAUAUAUGAUUGUGAUUAAAAUAGAAGGCAUCUCAGAAGACAUGAGGAUCACCCAUGUAGUUAAGAUGGCU
apparent Kd [1]: 15.3 nM | apparent Kd [2]: 12.8 nM

GCUCACCGUCAGAAGGUACUUAAAAGUUGUGAGUAAGGAUAUGACAUGAGGAUCACCCAUGUAAACGUGGACUUUCACAUACAU
apparent Kd [3]: 13.5 nM | apparent Kd [4]: 59.1 nM

GCUCCCGGUGUCAGGAUAUAGAGUUGGAAACGCCACUAGAAGGGACAUGAGGAUCACCCAUGUCAAGUUCGCUC
apparent Kd [3]: 14.8 nM | apparent Kd [4]: 14.9 nM

GCUCGAUGUGCUGAAAACAUGAGGAUCACCCAUGUAGAUGAUCAGGAUAUUUACGUGCUUUAUGUAGAGAAGGGAUCAUCGAGC
apparent Kd [1]: 64 nM | apparent Kd [2]: 27.7 nM

GCUGACGAUGUAGGAUAUCUCGACGAUAAGUCGAGAGAAGGACAUGAGGAUCACCCAUGUACUCCAACGUCAGCGAGGAAACUC
apparent Kd [3]: 18.2 nM | apparent Kd [4]: 18.5 nM

GCUGACGAUGUAGGAUAUCUCGACGAUAAGUCGAGAGAAGGACAUGAGGAUCACCCAUGUAUCUCAACGUCAGCGAGGAAACUC
apparent Kd [3]: 16.4 nM | apparent Kd [4]: 20.4 nM

GCUGACGAUGUAGGAUAUCUCGACGAUAAGUCGAGAGAAGGACAUGAGGAUCACCCAUGUCUCCAAACGUCAGCGAGGAAACUC
apparent Kd [3]: 16.1 nM | apparent Kd [4]: 16.4 nM

GCUGCAUAGGCAGGAUAUACAAUAAUUCGAAUAAAAUAUAACGAAUUAACAUGAGGAUCACCCAUGUAGAAGGGCCUGUGCAGU
apparent Kd [3]: 6.32 nM | apparent Kd [4]: 10.4 nM

GCUGCGCGAGGAUAUGCGGUUCGCGCUGUGGCCCGUGGCGCACAUGAGGAUCACCCAUGUAGAAGGCGUGCGGG
apparent Kd [3]: 12.2 nM | apparent Kd [4]: 13.1 nM
